Test system: U2OS
Test: Multiplex assay against U2OS
Assay type: toxicity, cell-based
Conditions: human
Procedure, shortened: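 With compound added, live cells were imaged on a CQ1 microscope at 37°C and 5% CO2; staining with Hoechst33342, BioTracker Green Microtubule Cytoskeleton Dye, MitoTracker Red and Annexin V Alexa Fluor 680 had been done at seeding. The CellPathfinder machine-learning gating scheme split cells into Hoechst high-intensity objects or normal cells, normal cells into healthy, pyknosed or fragmented nuclei, and pyknosed cells into mitotic or apoptotic. The tubulin, mitochondrial-mass and membrane-permeability phenotypes are per cents of healthy-nucleus cells.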

[1] = 12 h, 1 µM, compound concentration 1 uM, replicate 1
[2] = 12 h, 1 µM, compound concentration 1 uM, replicate 2
[3] = 12 h, 10 µM, compound concentration 10 uM, replicate 1
[4] = 12 h, 10 µM, compound concentration 10 uM, replicate 2
[5] = 24 h, 1 µM, compound concentration 1 uM, replicate 1
[6] = 24 h, 1 µM, compound concentration 1 uM, replicate 2
[7] = 24 h, 10 µM, compound concentration 10 uM, replicate 1
[8] = 24 h, 10 µM, compound concentration 10 uM, replicate 2
[9] = 48 h, 1 µM, compound concentration 1 uM, replicate 1
[10] = 48 h, 1 µM, compound concentration 1 uM, replicate 2
[11] = 48 h, 10 µM, compound concentration 10 uM, replicate 1
[12] = 48 h, 10 µM, compound concentration 10 uM, replicate 2

CNC[C@H](O)c1ccc(O)c(O)c1 [EPINEPHRINE]
Population Apoptotic (%) [1]: 88%
Population Fragmented Nuclei (%) [1]: 35%
Population Healthy Nuclei (%) [1]: 56%
Population Hoechst High Intensity Objects (%) [1]: 2%
Population Membrane Permeable-Phenotype (%) [1]: 5%
Population Mitochondria Different-Phenotype (%) [1]: 1%
Population Mitotic Cells (%) [1]: 11%
Population Normal (%) [1]: 97%
Population Pyknosed Nuclei (%) [1]: 7%
Population Tubulin-Different-Phenotype (%) [1]: 2%
Total Cell Count [1]: 229
Population Apoptotic (%) [2]: 80%
Population Fragmented Nuclei (%) [2]: 17%
Population Healthy Nuclei (%) [2]: 77%
Population Hoechst High Intensity Objects (%) [2]: 0%
Population Membrane Permeable-Phenotype (%) [2]: 7%
Population Mitochondria Different-Phenotype (%) [2]: 2%
Population Mitotic Cells (%) [2]: 20%
Population Normal (%) [2]: 100%
Population Pyknosed Nuclei (%) [2]: 5%
Population Tubulin-Different-Phenotype (%) [2]: 4%
Total Cell Count [2]: 92
Population Apoptotic (%) [3]: 92%
Population Fragmented Nuclei (%) [3]: 41%
Population Healthy Nuclei (%) [3]: 45%
Population Hoechst High Intensity Objects (%) [3]: 6%
Population Membrane Permeable-Phenotype (%) [3]: 7%
Population Mitochondria Different-Phenotype (%) [3]: 1%
Population Mitotic Cells (%) [3]: 8%
Population Normal (%) [3]: 93%
Population Pyknosed Nuclei (%) [3]: 13%
Population Tubulin-Different-Phenotype (%) [3]: 4%
Total Cell Count [3]: 199
Population Apoptotic (%) [4]: 86%
Population Fragmented Nuclei (%) [4]: 33%
Population Healthy Nuclei (%) [4]: 50%
Population Hoechst High Intensity Objects (%) [4]: 9%
Population Membrane Permeable-Phenotype (%) [4]: 6%
Population Mitochondria Different-Phenotype (%) [4]: 2%
Population Mitotic Cells (%) [4]: 13%
Population Normal (%) [4]: 90%
Population Pyknosed Nuclei (%) [4]: 15%
Population Tubulin-Different-Phenotype (%) [4]: 6%
Total Cell Count [4]: 105
Population Apoptotic (%) [5]: 84%
Population Fragmented Nuclei (%) [5]: 28%
Population Healthy Nuclei (%) [5]: 64%
Population Hoechst High Intensity Objects (%) [5]: 2%
Population Membrane Permeable-Phenotype (%) [5]: 6%
Population Mitochondria Different-Phenotype (%) [5]: 1%
Population Mitotic Cells (%) [5]: 15%
Population Normal (%) [5]: 97%
Population Pyknosed Nuclei (%) [5]: 7%
Population Tubulin-Different-Phenotype (%) [5]: 2%
Total Cell Count [5]: 278
Population Apoptotic (%) [6]: 75%
Population Fragmented Nuclei (%) [6]: 19%
Population Healthy Nuclei (%) [6]: 68%
Population Membrane Permeable-Phenotype (%) [6]: 7%
Population Mitochondria Different-Phenotype (%) [6]: 5%
Population Mitotic Cells (%) [6]: 25%
Population Pyknosed Nuclei (%) [6]: 11%
Population Tubulin-Different-Phenotype (%) [6]: 1%
Total Cell Count [6]: 105
Population Apoptotic (%) [7]: 94%
Population Fragmented Nuclei (%) [7]: 39%
Population Healthy Nuclei (%) [7]: 50%
Population Hoechst High Intensity Objects (%) [7]: 9%
Population Membrane Permeable-Phenotype (%) [7]: 11%
Population Mitochondria Different-Phenotype (%) [7]: 5%
Population Mitotic Cells (%) [7]: 5%
Population Normal (%) [7]: 90%
Population Pyknosed Nuclei (%) [7]: 10%
Population Tubulin-Different-Phenotype (%) [7]: 6%
Total Cell Count [7]: 195
Population Apoptotic (%) [8]: 100%
Population Fragmented Nuclei (%) [8]: 31%
Population Healthy Nuclei (%) [8]: 45%
Population Hoechst High Intensity Objects (%) [8]: 11%
Population Membrane Permeable-Phenotype (%) [8]: 2%
Population Mitochondria Different-Phenotype (%) [8]: 0%
Population Mitotic Cells (%) [8]: 0%
Population Normal (%) [8]: 88%
Population Pyknosed Nuclei (%) [8]: 22%
Population Tubulin-Different-Phenotype (%) [8]: 2%
Total Cell Count [8]: 96
Population Apoptotic (%) [9]: 87%
Population Fragmented Nuclei (%) [9]: 24%
Population Healthy Nuclei (%) [9]: 66%
Population Hoechst High Intensity Objects (%) [9]: 0%
Population Membrane Permeable-Phenotype (%) [9]: 9%
Population Mitochondria Different-Phenotype (%) [9]: 5%
Population Mitotic Cells (%) [9]: 12%
Population Normal (%) [9]: 99%
Population Pyknosed Nuclei (%) [9]: 9%
Population Tubulin-Different-Phenotype (%) [9]: 4%
Total Cell Count [9]: 333
Population Apoptotic (%) [10]: 92%
Population Fragmented Nuclei (%) [10]: 18%
Population Healthy Nuclei (%) [10]: 72%
Population Membrane Permeable-Phenotype (%) [10]: 4%
Population Mitochondria Different-Phenotype (%) [10]: 3%
Population Mitotic Cells (%) [10]: 7%
Population Tubulin-Different-Phenotype (%) [10]: 2%
Total Cell Count [10]: 150
Population Apoptotic (%) [11]: 92%
Population Fragmented Nuclei (%) [11]: 41%
Population Healthy Nuclei (%) [11]: 44%
Population Hoechst High Intensity Objects (%) [11]: 10%
Population Membrane Permeable-Phenotype (%) [11]: 15%
Population Mitochondria Different-Phenotype (%) [11]: 8%
Population Mitotic Cells (%) [11]: 7%
Population Normal (%) [11]: 89%
Population Pyknosed Nuclei (%) [11]: 14%
Population Tubulin-Different-Phenotype (%) [11]: 10%
Total Cell Count [11]: 215
Population Apoptotic (%) [12]: 94%
Population Fragmented Nuclei (%) [12]: 36%
Population Healthy Nuclei (%) [12]: 40%
Population Hoechst High Intensity Objects (%) [12]: 17%
Population Membrane Permeable-Phenotype (%) [12]: 24%
Population Mitochondria Different-Phenotype (%) [12]: 13%
Population Mitotic Cells (%) [12]: 5%
Population Normal (%) [12]: 82%
Population Pyknosed Nuclei (%) [12]: 23%
Population Tubulin-Different-Phenotype (%) [12]: 13%
Total Cell Count [12]: 87
